Screens: PubChem, Johns Hopkins Ion Channel Center
Hits are enriched below; roughly 3.7% of the tested compounds scored in any of these assays.
KCNQ1 pot: potentiators or activators of human KCNQ1 potassium channel; B-score at 10 µM; AID 2648; CHO-K1 KCNQ1, thallium flux FluxOR fluorescence; hits give high values; 0.35% of 310,000 active; P51787;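 active = fluorescence ratio B-score, a plate-corrected score, at least three library SD, with initial intensity B-score within 5 SD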
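Assay system: CHO-K1 cells stably expressing KCNQ1; Medium: assay buffer with matched DMSO; Also added: K+/Tl+ depolarizing stimulus; Dosing: single dose; Timing: dye 90 min, compound 20 min, room temperature; Measured by: kinetic FluxOR thallium fluorescence, 10-s 1-Hz baseline, 110-s post-stimulus read; Read-out: peak-minus-minimum fluorescence over initial fluorescence, negative-control normalized, B-scored.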
KCNQ1 block: blocks the human KCNQ1 potassium channel | P51787 | CHO-K1 KCNQ1, FluxOR thallium flux fluorescence; hits give high values | B-score at 10 µM | 1.3% of 310,000 active;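 active = compounds whose thallium flux B-score, printed positive for inhibition, exceeds three library SD while starting fluorescence stays within three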;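 note: channel opened by potassium depolarization with thallium stimulus after 20 min compound exposure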
KCNK3 inh: human KCNK3 channel inhibition, primary screen; O14649; CHO-KCNK3 thallium flux, FluxOR fluorescence; hits give low values; B-score at 10 µM; 0.84% of 340,000 active;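 active = B-score under library mean minus 4 SD, starting fluorescence ratio at most library mean plus 5 SD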;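 note: more negative B-score means stronger inhibition of thallium flux through KCNK3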
hERG rescue: compounds protecting human hERG from proarrhythmic drug block; 0.51% of 310,000 active; Q12809; CHO-hERG, FluxOR thallium flux, dofetilide IC70 present; activation (rescue from dofetilide block), less the hit threshold, % at 10 µM;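 active = activation above the mean of controls blocked by dofetilide plus 5 SD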;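 note: thallium influx through hERG after potassium depolarization seen as dye fluorescence rise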
Target sequence (Q12809 whole entry, looked up): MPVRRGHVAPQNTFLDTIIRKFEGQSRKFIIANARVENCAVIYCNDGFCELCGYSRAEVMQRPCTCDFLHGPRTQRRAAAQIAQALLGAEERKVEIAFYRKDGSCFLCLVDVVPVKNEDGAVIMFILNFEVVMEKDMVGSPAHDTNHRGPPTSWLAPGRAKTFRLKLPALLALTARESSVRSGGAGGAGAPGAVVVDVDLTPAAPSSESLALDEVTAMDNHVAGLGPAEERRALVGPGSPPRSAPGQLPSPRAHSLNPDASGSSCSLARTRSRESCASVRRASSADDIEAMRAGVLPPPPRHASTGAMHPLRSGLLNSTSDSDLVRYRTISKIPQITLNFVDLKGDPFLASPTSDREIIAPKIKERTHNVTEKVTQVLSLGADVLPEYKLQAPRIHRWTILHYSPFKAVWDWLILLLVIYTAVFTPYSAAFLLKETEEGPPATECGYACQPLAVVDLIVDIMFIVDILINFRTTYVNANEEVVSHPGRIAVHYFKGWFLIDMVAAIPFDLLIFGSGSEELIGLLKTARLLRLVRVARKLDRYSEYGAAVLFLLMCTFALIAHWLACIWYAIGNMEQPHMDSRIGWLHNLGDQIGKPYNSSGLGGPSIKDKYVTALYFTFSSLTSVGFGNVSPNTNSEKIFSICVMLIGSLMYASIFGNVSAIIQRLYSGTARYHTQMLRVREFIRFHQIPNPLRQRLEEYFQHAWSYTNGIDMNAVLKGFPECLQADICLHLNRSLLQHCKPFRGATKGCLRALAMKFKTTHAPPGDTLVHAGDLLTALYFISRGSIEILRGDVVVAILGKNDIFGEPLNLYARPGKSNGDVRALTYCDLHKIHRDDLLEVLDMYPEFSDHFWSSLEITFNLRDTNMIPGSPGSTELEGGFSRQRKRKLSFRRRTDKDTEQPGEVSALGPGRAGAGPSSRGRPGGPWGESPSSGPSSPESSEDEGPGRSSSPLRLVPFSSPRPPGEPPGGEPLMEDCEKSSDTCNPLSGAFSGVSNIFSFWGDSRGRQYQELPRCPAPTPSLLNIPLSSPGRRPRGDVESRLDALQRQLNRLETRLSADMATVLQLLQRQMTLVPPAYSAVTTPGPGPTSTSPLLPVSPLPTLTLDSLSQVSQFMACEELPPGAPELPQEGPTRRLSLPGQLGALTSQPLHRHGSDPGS
KCNK9 inh: inhibitors of human KCNK9 two-pore domain potassium channel. 1.2% of 310,000 active. B-score at 10 µM. HEK293 KCNK9, FluxOR thallium flux fluorescence; hits give low values;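 active = ratio B-score over 3 SD below the library mean, with starting fluorescence within 5 SD of its mean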;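 note: negative B-score means less thallium flux so channel inhibition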
Kir21 block: Kir2.1 (mouse) channel inhibition. P35561. B-score at 10 µM. 0.85% of 310,000 active. HEK293-Kir2.1, FluxOR thallium flux fluorescence; hits give low values;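 active = fluorescence ratio B-score at or below minus 3 SD of library scores, with starting-brightness B-score within 2 SD, cut at about -4.2 in these data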;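 note: channel flux triggered by added potassium and thallium sulfate stimulus; B-score of peak minus minimum fluorescence over baseline after thallium stimulus; more negative B-score means stronger Kir2.1 block with less thallium influx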
KCNK9 block conf: human KCNK9 inhibitor confirmation | inhibition, % at 10 µM | 43% of 4,900 active | AID 492992 | HEK293 KCNK9 cells, FluxOR thallium flux fluorescence | shares compounds with KCNK9 inh;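 active = thallium signal inhibited by more than 5 SD of the compound-free buffer control wells, on both duplicate plates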;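 note: 0% = assay buffer control wells without compound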
Kir21 sel: tests whether KCNK9 modulators also affect mouse Kir2.1; 4% of 4,900 active; Kir2.1 cells, FluxOR thallium flux fluorescence; shares compounds with KCNK9 inh; inhibition, % at 10 µM;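 active = thallium signal drop more than 5 SD beyond the mean of the no-compound control wells, seen in both duplicate plates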;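 note: signal is fluorescence rise after thallium addition divided by baseline fluorescence; plate controls were assay buffer only for no effect and full block by chlorpromazine control for full effect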
HEK293 Tl ctr: second counter-screen for KCNK9 modulators: effect in non-induced cells; shares compounds with KCNK9 inh; non-induced KCNK9-HEK293, FluxOR thallium flux; inhibition, % at 10 µM; 40% of 4,900 active;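 active = thallium signal drop beyond 5 SD of the untreated control mean, on both duplicate plates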;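 note: plate controls were buffer only IC0 wells for no effect and SID17386958 at its maximal inhibitory level for full effect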
KCNK3 inh conf: confirmation of human KCNK3 two-pore domain potassium channel inhibitors; CHO-KCNK3 thallium flux, FluxOR fluorescence; 0% buffer, 100% carvedilol maximal block; shares compounds with KCNK3 inh; ratio percent of control, % at 10 µM; 99% of 2,400 active; AID 651638;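 active = ratio percent of control, averaged over triplicates, above buffer control mean plus 5 SD, cut at about 64% in these data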;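 note: ratio is the fluorescence rise from min to max over baseline after thallium stimulus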
KCNK3 noninduced: KCNK3 inhibitor counter-screen hit in non-induced cells | shares compounds with KCNK3 inh | non-induced KCNK3 parental cells, FluxOR thallium flux; hits give low values | thallium flux ratio (lower = more inhibition) at 10 µM | 40% of 2,400 active | AID 651747;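 active = thallium flux ratio, averaged over three wells, more than 5 SD below the buffer control mean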;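 note: host cells are CHO cells without KCNK3 induction; ratio is peak minus trough fluorescence over baseline then normalized to buffer controls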
* hit, by the source's call; i = inactive; / = no result shown.

SMILES	KCNQ1 pot	KCNQ1 block	KCNK3 inh	hERG rescue	KCNK9 inh	Kir21 block	KCNK9 block conf	Kir21 sel	HEK293 Tl ctr	KCNK3 inh conf	KCNK3 noninduced
CCOC(=O)C1CCN(C(=O)COc2cc(C)c(Br)cc2C)CC1	i	i	-11*	-8	i	0.92	i	i	i	78*	i
COc1ccccc1/C=C(/C(=O)OCC(=O)Nc1ccc(N(C)C)cc1)c1ccccc1	i	i	i	-11	i	0	/	/	/	/	/
S=C(Nc1ccccc1)N1CCOCCOCCN(C(=S)Nc2ccccc2)CCOCCOCC1	i	i	-9.1*	-5	-11*	0.67	28%*	i	i	96*	0.13*
Cc1ccc[n+](CC(=O)Nc2cc(C(F)(F)F)ccc2Cl)c1	i	i	i	-4	i	0.64	/	/	/	/	/
O=C(Nc1ccccc1C(F)(F)F)c1ccsc1	i	i	i	-6	i	-0.03	/	/	/	/	/
CC(=O)NS(=O)(=O)c1ccc(NC(=O)[C@@H]2CCCN2S(=O)(=O)c2ccc(Cl)cc2)cc1	/	/	i	/	/	/	/	/	/	/	/
COc1ccc2c(c1)sc1nc(=O)ccn12	i	i	i	-11	i	1.1	/	/	/	/	/
CCOc1cccc2sc(N(CCN(C)C)C(=O)c3ccc4ccccc4c3)nc12	i	i	-9.6*	-23	-9.4*	-1.4	36%*	i	i	118*	i
CCOC(=O)c1c(S(=O)(=O)Nc2ccc(F)cc2C)c(C)n(C)c1C	i	i	-9.5*	-1	-14*	0.1	64%*	i	26%*	116*	i
COc1ccc(-c2cc(C(=O)OCC(=O)N3CCOCC3)c3ccccc3n2)cc1	/	/	i	/	/	/	/	/	/	/	/
Clc1ccc2[nH]c3c(NCCN4CCOCC4)ncnc3c2c1	i	i	i	-17	i	-1.1	/	/	/	/	/
N=c1c2c(-c3ccccc3)c(-c3ccccc3)n(Cc3ccco3)c2ncn1Cc1ccco1	i	11*	-14*	-38	-8.7*	-9.8*	54%*	46%*	31%*	110*	0.15*
Cc1nn(Cc2ccc(C(=O)NN)o2)c(C)c1Cl	i	i	i	-1	i	0.22	/	/	/	/	/
O=[N+]([O-])/C(Cl)=C(/NCCO)C(Cl)=C(Cl)Cl	/	/	i	/	/	/	/	/	/	/	/
CSc1nc(Oc2ccc3ccccc3c2)c2sccc2n1	i	i	-9*	-5	-10*	1.2	41%*	i	32%*	98*	i
Cc1ccc(C)c(N2CCN(CC3CCCCC3)CC2)c1	i	i	i	-10	i	0.28	i	i	i	/	/
Cn1c(SCC(=O)NCC2CCCO2)nnc1-c1ccc(Cl)cc1 (stereo unspecified)	/	/	i	/	/	/	/	/	/	/	/
O=C(NCc1cn(-c2ccccc2)nc1-c1ccc(F)cc1)c1cccc([N+](=O)[O-])c1	i	i	-8.8*	-9	-17*	1.3	78%*	i	31%*	104*	0.14*
COc1c(C(=O)Nc2nccs2)ccc2ccccc12	i	i	i	-13	i	0.72	/	/	/	/	/
COc1ccc(OC)c(-c2csc(NC(=O)Cc3ccccc3OC)n2)c1	i	i	-13*	-3	-16*	-0.39	i	i	40%*	89*	i
O=C(Nc1ccccc1)OC1CC2CC1C1CCCC21 (stereo unspecified)	i	i	i	-3	i	-2	i	i	i	/	/
O=C(Nc1cccc(-c2cc3ccccc3oc2=O)c1)c1ccc(Br)o1	i	i	-11*	-11	-8.7*	1	34%*	i	i	121*	0.15*
O=C(C1CCCN(S(=O)(=O)c2cccc3cccnc23)C1)N1CCc2ccccc21 (stereo unspecified)	i	i	i	-12	i	1.5	i	i	i	/	/
CCCN1CCc2c(sc(NC(=O)C3CCN(S(=O)(=O)c4cccs4)CC3)c2C(N)=O)C1	i	i	i	-12	i	0.22	/	/	/	/	/
COC(=O)C1=C(C)N=C2SC(C#N)=C(N)N2C1c1ccc(OCc2ccccc2)cc1 (stereo unspecified)	i	i	-9.9*	-6	-17*	-2.4	74%*	i	52%*	97*	0.15*
SMILES	KCNQ1 pot	KCNQ1 block	KCNK3 inh	hERG rescue	KCNK9 inh	Kir21 block	KCNK9 block conf	Kir21 sel	HEK293 Tl ctr	KCNK3 inh conf	KCNK3 noninduced
Cc1cccc(OCCOC(=O)C2CCN(S(=O)(=O)c3ccc(C)c(C)c3)CC2)c1	i	i	i	-17	i	-0.48	i	i	i	/	/
Clc1ccc(-c2nc3cnccn3c2Nc2ccc3c(c2)OCO3)cc1	i	i	-9.7*	-15	-12*	2.4	60%*	i	24%*	105*	i
O=C(CC(c1ccccc1)c1ccccc1O)NCCc1ccccc1 (stereo unspecified)	i	i	i	-8	i	-1	/	/	/	/	/
COCCn1c(C)cc(C(=O)COC(=O)c2c(C)nn(Cc3ccccc3)c2C)c1C	i	i	i	-6	i	-1.1	i	i	i	/	/
Cc1cc(C)c2cc(CN(CC3CCCO3)C(=S)NCc3ccco3)c(=O)[nH]c2c1 (stereo unspecified)	i	i	-9.8*	-11	-9.5*	1.2	29%*	i	33%*	113*	i
Cc1cccc(C(C)C)c1-n1nnnc1-c1ccccc1	i	i	-10*	-12	-12*	0.15	53%*	i	40%*	117*	i
Cc1nc(-c2ccc(S(=O)(=O)N3CCN(c4ccccc4)CC3)cc2)co1	i	i	i	-5	i	0.49	/	/	/	/	/
Cc1cc(NC(=O)CSc2cc(Cl)ccc2Cl)n(-c2ccccc2)n1	i	i	-9.6*	-22	-10*	-2.2	48%*	i	i	127*	0.14*
Cc1cc(C)c(C#N)c(SCC(=O)CC(=O)OC(C)C)n1	i	i	i	-8	i	-0.89	/	/	/	/	/
CCN(CC)CCC=C(c1cccs1)c1cccs1	/	/	i	/	/	/	/	/	/	/	/
CCc1noc(C)c1C(=O)N1CCSC1=Nc1cccc(Cl)c1C	i	6*	-11*	-17	-8.9*	-3.5	64%*	i	42%*	113*	i
COc1ccc(N2CC(C(=O)Nc3c4c(nn3-c3ccccc3)CS(=O)(=O)C4)CC2=O)cc1 (stereo unspecified)	i	i	i	-6	i	2.8	/	/	/	/	/
